How the values were obtained:
P-gp [1] = target: T1, P-gp (Homo sapiens, UniProt P08183); test: Caco-2 transwell basolateral to apical transport of P-gp substrates; type: in vitro ADME
P-gp [2] = target: P-gp (Mus musculus, UniProt P21447); test: Ex vivo mouse jejunum intestinal sac, mucosal to serosal R123 transport; type: in vitro ADME, BALB/c mice; details: BALB/c, with microdevices, 3000 microdevices/cm^2
Summary of the method: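 Intestinal sacs from three BALB/c mice aged 18–20 weeks, with one end tied off, were incubated in media at 37°C. Over time the serosal-side solution was removed and replaced with fresh media. Fluorescence of the removed solution was read at excitation 495 nm and emission 560 nm.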

P-gp [3] = target: T1, P-gp; test: Biosimilar mucus transport study of R123 in Caco-2 transwells; type: in vitro ADME

T1 sequence (P08183 whole entry): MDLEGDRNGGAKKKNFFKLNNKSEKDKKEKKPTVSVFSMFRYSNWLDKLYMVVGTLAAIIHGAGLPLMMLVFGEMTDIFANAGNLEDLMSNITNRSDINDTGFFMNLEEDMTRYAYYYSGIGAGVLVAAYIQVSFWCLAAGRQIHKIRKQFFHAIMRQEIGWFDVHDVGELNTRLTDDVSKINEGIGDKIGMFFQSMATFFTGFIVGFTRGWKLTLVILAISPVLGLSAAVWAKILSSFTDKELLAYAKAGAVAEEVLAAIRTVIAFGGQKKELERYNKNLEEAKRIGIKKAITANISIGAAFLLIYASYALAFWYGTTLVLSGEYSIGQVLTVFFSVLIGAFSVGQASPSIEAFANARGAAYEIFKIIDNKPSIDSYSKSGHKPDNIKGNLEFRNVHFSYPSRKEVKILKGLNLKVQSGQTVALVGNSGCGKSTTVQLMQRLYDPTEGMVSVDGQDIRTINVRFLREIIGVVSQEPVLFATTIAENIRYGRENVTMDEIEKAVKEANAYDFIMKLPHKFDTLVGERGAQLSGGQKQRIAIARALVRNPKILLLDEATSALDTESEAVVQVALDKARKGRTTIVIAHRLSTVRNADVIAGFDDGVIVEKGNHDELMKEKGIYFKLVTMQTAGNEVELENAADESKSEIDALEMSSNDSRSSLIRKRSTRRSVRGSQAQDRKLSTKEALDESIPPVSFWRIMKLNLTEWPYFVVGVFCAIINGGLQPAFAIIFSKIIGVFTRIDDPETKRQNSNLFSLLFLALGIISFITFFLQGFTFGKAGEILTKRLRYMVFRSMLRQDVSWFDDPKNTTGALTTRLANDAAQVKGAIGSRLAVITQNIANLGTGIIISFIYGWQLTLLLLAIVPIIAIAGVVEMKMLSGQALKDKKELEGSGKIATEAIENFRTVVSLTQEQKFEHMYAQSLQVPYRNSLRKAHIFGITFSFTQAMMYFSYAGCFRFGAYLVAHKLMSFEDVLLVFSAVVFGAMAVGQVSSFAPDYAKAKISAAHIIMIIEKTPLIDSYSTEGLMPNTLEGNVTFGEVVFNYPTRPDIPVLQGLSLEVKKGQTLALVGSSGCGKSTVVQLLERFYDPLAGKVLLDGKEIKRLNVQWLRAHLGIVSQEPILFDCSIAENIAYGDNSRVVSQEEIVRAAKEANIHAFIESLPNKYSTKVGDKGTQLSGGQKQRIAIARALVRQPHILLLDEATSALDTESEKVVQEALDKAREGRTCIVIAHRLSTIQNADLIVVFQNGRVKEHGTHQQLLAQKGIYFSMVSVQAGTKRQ
P-gp (Mus musculus, UniProt P21447), sequence (P21447 whole entry): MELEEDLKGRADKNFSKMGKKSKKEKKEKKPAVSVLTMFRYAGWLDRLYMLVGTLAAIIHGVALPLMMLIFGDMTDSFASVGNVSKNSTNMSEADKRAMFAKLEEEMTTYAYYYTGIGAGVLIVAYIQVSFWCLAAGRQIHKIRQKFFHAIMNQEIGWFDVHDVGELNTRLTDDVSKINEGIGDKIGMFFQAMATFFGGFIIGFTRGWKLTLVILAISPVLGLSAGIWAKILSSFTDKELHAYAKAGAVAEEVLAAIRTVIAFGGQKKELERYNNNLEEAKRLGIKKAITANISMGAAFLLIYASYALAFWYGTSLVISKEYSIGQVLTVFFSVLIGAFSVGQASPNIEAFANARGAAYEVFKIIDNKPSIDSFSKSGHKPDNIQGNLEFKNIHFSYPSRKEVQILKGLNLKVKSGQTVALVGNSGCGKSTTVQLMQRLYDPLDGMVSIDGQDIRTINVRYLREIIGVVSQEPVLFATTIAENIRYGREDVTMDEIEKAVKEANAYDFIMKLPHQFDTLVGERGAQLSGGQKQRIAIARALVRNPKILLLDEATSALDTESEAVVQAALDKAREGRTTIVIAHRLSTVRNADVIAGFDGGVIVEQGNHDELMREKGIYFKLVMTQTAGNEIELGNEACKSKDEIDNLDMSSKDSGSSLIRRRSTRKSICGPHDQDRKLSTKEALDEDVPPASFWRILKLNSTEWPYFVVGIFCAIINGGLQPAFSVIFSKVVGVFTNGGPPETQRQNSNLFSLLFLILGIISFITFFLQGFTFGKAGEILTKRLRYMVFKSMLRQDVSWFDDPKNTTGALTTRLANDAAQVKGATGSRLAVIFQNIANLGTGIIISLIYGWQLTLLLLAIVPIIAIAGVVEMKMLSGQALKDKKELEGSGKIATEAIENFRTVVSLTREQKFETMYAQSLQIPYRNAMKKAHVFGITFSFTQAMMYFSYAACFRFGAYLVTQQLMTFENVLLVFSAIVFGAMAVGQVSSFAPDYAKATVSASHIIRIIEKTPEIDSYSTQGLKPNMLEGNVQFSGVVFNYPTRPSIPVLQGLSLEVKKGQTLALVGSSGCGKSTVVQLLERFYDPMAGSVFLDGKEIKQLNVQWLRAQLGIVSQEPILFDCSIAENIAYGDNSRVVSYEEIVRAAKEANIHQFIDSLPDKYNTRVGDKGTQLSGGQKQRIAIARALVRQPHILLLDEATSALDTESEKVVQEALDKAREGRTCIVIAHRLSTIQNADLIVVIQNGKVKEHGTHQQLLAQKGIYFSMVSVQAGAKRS

Row | Papp B→A (P-gp [1]) [×10⁻⁶ cm/s] | Papp at 5 µM (P-gp [2]) [×10⁻⁶ cm/s] | Papp B→A at 5 µM (P-gp [3]) [×10⁻⁶ cm/s] | SMILES
1 | 8.03 ± 3.5 | 0.35 | 9.25 ± 3.8 | COC(=O)c1ccccc1-c1c2ccc(=N)cc-2oc2cc(N)ccc12 [R123, rhodamine 123]
2 | 1.9 ± 0.35 |  |  | COc1cccc2c1C(=O)c1c(O)c3c(c(O)c1C2=O)C[C@@](O)(C(=O)CO)C[C@@H]3O[C@H]1C[C@H](N)[C@H](O)[C@H](C)O1 [Doxorubicin, doxorubicin]

Source: paper PMC6919324 (European journal of pharmaceutics and biopharmaceutics : …, 2019)
